Measurements reported in ChEMBL document CHEMBL4513216, “Probing the Open Global Health Chemical Diversity Library for Multistage-Active Starting Points for Next-Generation Antimalarials” (ACS Infect Dis, 2020).

Test: Toxicity liver stage against HepG2, at 10uM
Assay type: cell-based
Set-up: test concentration 10 uM, cell line HepG2-A16-CD81EGFP
Settings: human, HepG2-A16-CD81EGFP cells; read-out: INHIBITION
Summary of the method: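 Uninfected HepG2-A16-CD81EGFP cells, 3 × 10^3 per well, 1536-well, plated on prespotted compound at 10 μM final, parasite-free screening media added to match infected plates; puromycin 10 μM positive, DMSO 0.5% negative; run in parallel with 48 h PbLuc assay at 37 °C, 5% CO2; viability by CellTiter-Glo luminescence, normalized to controls.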

Row | Compound | cytotoxicity at 10 µM
1 | COc1cc2nc(C)n(CC(=O)NCC(C)C)c(=O)c2cc1OC | -4.76%
2 | CC(=O)c1cccc(NC(=O)Cn2cnc(-c3ccccc3)cc2=O)c1 | -12.3%
3 | CS(=O)(=O)N1CCN(c2ccc(Nc3ccccn3)nn2)CC1 | -6.01%
4 | N#Cc1cccc(C(=O)N2CC(c3nc(-c4ccc[nH]c4=O)no3)C2)c1 | -4.13%
5 | CS(=O)(=O)C1CCN(S(=O)(=O)c2ccc(F)c(F)c2)C1 (configuration not stated) | -9.52%
6 | CCOCC1CN(C(=O)N2CCCC2)Cc2cnn(C)c21 (configuration not stated) | -0.96%
7 | Cc1ccc(CN2CC[C@H]3C[C@H](c4nc(C5CC5)cs4)O[C@@H]3C2)o1 | 3.81%
8 | COc1cc(OC)c(-n2nnc(C(=O)O)c2C)cc1Cl | -16.8%
9 | COCCO[C@@H]1CCN(C(=O)c2ccc(C)o2)[C@@H]1Cc1cnn(C)c1 | -12.8%
10 | CCCNC(=O)NC(C)c1ccccn1 (configuration not stated) | -8.26%
11 | Cc1nc(NC(=O)C(C)n2ncc(Br)c2C)sc1C (configuration not stated) | 10.3%
12 | Cc1ccnc(C2(C)CCCN2S(=O)(=O)c2cccnc2)n1 (configuration not stated) | 5.95%
13 | CC(=O)N1CCCC1(C)c1nc(C)no1 (configuration not stated) | 2.71%
14 | O=C(O)c1cn2cc(C(F)(F)F)ccc2n1 | 3.52%
15 | CN1CCN(C(=O)Cc2csc(-c3ccsc3)n2)C(c2ccccc2)C1 (configuration not stated) | -8.38%
16 | Cc1ccnc2c1NC(=O)CN2C(=O)CCc1cccs1 | -19.5%
17 | COc1cccc(COC(C)C(=O)NCc2nnc3n2CCC3)c1 (configuration not stated) | 8.67%
18 | Cc1cc(NC(=O)N2CCN(C)CC2C)n(C(C)(C)C)n1 (configuration not stated) | 6.3%
19 | CC(NC(=O)N1CCC1)c1ccc(S(N)(=O)=O)cc1 (configuration not stated) | -8.64%
20 | CC(C)(CNC(=O)C1CCCN(C(N)=O)C1)c1cccc(Cl)c1 (configuration not stated) | 1.75%
21 | CC(C1CC1)N(C)Cc1nnc(-c2ccco2)o1 (configuration not stated) | -2.14%
22 | Cc1cn2c(n1)CCC(NS(=O)(=O)c1sc(C)nc1C)C2 (configuration not stated) | -20.8%
23 | CNC(=O)c1cccc(CCNS(C)(=O)=O)c1 | 13.4%

Row | Compound | cytotoxicity at 10 µM
24 | CN(C)c1ccc(C(=O)N2CCCC2c2ccc(Cl)cc2)cc1 (configuration not stated) | 1.21%
25 | CN1CCCN(C(=O)NCCNc2ncccc2C#N)CC1 | 6.75%
26 | COCCCn1ccc(NC(=O)NCc2cccc(N(C)C)c2)n1 | 2.4%
27 | COCC(C)NC(=O)Nc1cc(-c2ccccc2C)nn1CCO (configuration not stated) | -14.3%
28 | COc1c(CNCC(O)COc2ccc3c(c2)OCO3)c(C)nn1C (configuration not stated) | 3.07%
29 | c1ccc2c(c1)CCC21CN(CCc2ccncc2)CCO1 (configuration not stated) | -0.934%
30 | CC(C(=O)N1CCOCC1)N1CCc2cncnc2C1 (configuration not stated) | -5.05%
31 | CC(C)(C)CC(=O)NCC(=O)Nc1ccn(Cc2ccccc2)n1 | 7.08%
32 | CCC1COCCN1C(=O)NCc1cccc(-c2cnn(C)c2)c1 (configuration not stated) | -1.62%
33 | CC(C)Cc1noc(COc2ccc(N(C)C(N)=O)cc2)n1 | 34.4%
34 | CCn1nc(C)c(CNCCn2cc(C)cn2)c1C | -4.91%
35 | O=C(c1ccc(O)nc1)N1CCN(C(=O)c2ccc(F)c(F)c2)CC1 | -10.3%
36 | CC(C)C(C)(C#N)NC(=O)Cn1cc(I)cn1 (configuration not stated) | 18.1%
37 | CN(C(=O)c1cccc(OCC(F)F)n1)c1ccc2c(c1)CCO2 | 43%
38 | FC(F)(F)c1cc(NCCn2ncnn2)nc(-c2cccnc2)n1 | 18.9%
39 | CCC(C(=O)N1CCCSCC1)N1CCCC1=O (configuration not stated) | 6.27%
40 | Cc1cnn(CCNc2nc(C)cc(N(C)C)n2)c1 | 5.36%
41 | CNc1nc(CNC(=O)Nc2ccc(OC)cc2C)cs1 | -8.17%
42 | CCN(CC(=O)NC)S(=O)(=O)N1CCCCCC1 | 5.04%
43 | CCCc1nc(C)c(C(=O)NS(=O)(=O)c2ccc(C#N)cc2)s1 | -12%
44 | O=C(c1ccco1)N1CCCC1C1CCN(Cc2ccccc2)CC1 (configuration not stated) | 0.821%
45 | CN(C)c1cc(C(=O)NCCc2n[nH]c(=O)[nH]2)ccn1 | -1.89%
46 | Cc1csc(N2CCN(Cc3cnc(C)s3)CC2C)n1 (configuration not stated) | 14.7%

Row | Compound | cytotoxicity at 10 µM
47 | CCN1CC2(CC1=O)CN(C(=O)NC(C)C)CCN(S(C)(=O)=O)C2 (configuration not stated) | -3.67%
48 | CN1C(=O)C(c2cccnc2)CC12CCN(Cc1nccs1)CC2 (configuration not stated) | -1.16%
49 | O=C(c1ccco1)N1CCc2onc(Cn3cccn3)c2C1 | -1.22%
50 | Cc1nc2c(c(N3CCC(O)(CN4CCCC4)CC3)n1)CCN(C)CC2 | -2.84%
51 | CNc1nc(C(=O)N2CCC3(CCCN(CC4CC4)C3=O)C2)cs1 (configuration not stated) | 5.33%
52 | Cc1nc(C)n(CC(C)C(=O)N2CCC(N3CCC(O)CC3)CC2)n1 (configuration not stated) | 1.43%
53 | CC(c1nccs1)n1cc(-c2cc(CN3CCCCC3)cs2)nn1 (configuration not stated) | 1.22%
54 | Cc1nc(-c2cccnc2)ncc1C(=O)N1CCC(c2ncc[nH]2)CC1 | 0.626%
55 | COc1ccc(NC(=O)N2CCC3(CC2)NC(=O)CC3C(=O)O)cc1Cl (configuration not stated) | -3.06%
56 | CN(Cc1cnccn1)C(=O)c1ccc(CSc2nnc[nH]2)o1 | 1.22%
57 | CN(CCCOc1ccccc1Cl)C(=O)CN1CCCCCC1=O | -9.63%
58 | O=C(CCn1cccn1)N1CCC(C2CCN(c3ncccn3)CC2)C1 (configuration not stated) | 5.33%
59 | COc1ccc(C(=O)O)cc1-c1cccc2c1CCNC2 | 0.979%
60 | Cc1cc(C(=O)N(C)C2CCN(C)C2)c2ccc(F)cc2n1 (configuration not stated) | -2.55%
61 | COc1ccc(Cn2cc(C(=O)N(C)Cc3cnccn3)nn2)cc1 | 9.81%
62 | CN(Cc1cccc(-n2cccn2)c1)C(=O)c1ccnc(N)c1 | -0.491%
63 | Cc1ccccc1CN(Cc1ccncc1)CC(C)C | 11.9%
64 | CCn1nc(C)cc1S(=O)(=O)N1CCC2(CC(=O)NC2=O)C1 (configuration not stated) | 0.0942%
65 | CN(c1ncccc1CNCc1ncc[nH]1)C1CCCCC1 | -7.28%
66 | CCN1CCC(CC(=O)N2CCN(c3ccccc3OC)CC2C)CC1 (configuration not stated) | -4.9%
67 | Cc1cnccc1N1CCCN(C(=O)CCCS(N)(=O)=O)CC1 | -18.7%
68 | Cc1nnc(CN(C)C2CCN(CCc3ccccn3)CC2)o1 | 1.04%
69 | Cc1cnn(CC2CCCN2Cc2nnc(C(C)C)o2)c1 (configuration not stated) | -20.3%

Row | Compound | cytotoxicity at 10 µM
70 | Cn1ncc2c(N3CCN(C(=O)c4ccsc4)CC3)ncnc21 | -9.27%
71 | CC(C(=O)NCc1ccc(N2CCCC2)nc1)n1cncn1 (configuration not stated) | -22.4%
72 | CCc1nc(C2CCCN2Cc2ccn(C)c(=O)c2)no1 (configuration not stated) | -4.25%
73 | CCN(CC)Cc1ccc(C(=O)N2CCN(CC(C)O)CC2)o1 (configuration not stated) | -9.65%
74 | CCc1nnc2n1CCN(C(=O)c1nc(-c3ccco3)sc1C)C2 | -1.19%
75 | CCN(CC)CC(=O)N1CCCC1Cn1cccn1 (configuration not stated) | -3.08%
76 | COc1ccc(S(=O)(=O)NCc2cccnc2N(C)C)cc1 | 5.32%
77 | CNC(=O)CS(=O)(=O)Cc1cc(Cl)c2c(c1)OCCO2 | -4.17%
78 | CCOc1ccccc1CNC1CCCN(Cc2noc(C)n2)C1 (configuration not stated) | -13.1%
79 | Cc1cccc(C2(CNC(=O)CO)CCCC2)c1 | -19.1%
80 | O=C1C(NS(=O)(=O)c2ccc(F)c(F)c2)CCN1Cc1ccccc1 (configuration not stated) | -2.81%
81 | Cc1cc(C)n(C2CN(CC(O)c3ccc(S(C)(=O)=O)cc3)C2)n1 (configuration not stated) | -12.9%
82 | CC(C)c1noc(CCCC(=O)NCC2CCS(=O)(=O)C2)n1 (configuration not stated) | -22.3%
83 | Cc1ccc(NC2CCN(C(=O)c3cccnc3N(C)C)CC2)nn1 | -12.1%
84 | c1ccc2c(OCCN3CCn4c(nnc4C4CC4)C3)cccc2c1 | -3.87%
85 | c1ccc(Cc2nnc(CN3CCn4c(nnc4C4CC4)C3)o2)cc1 | -0.192%
86 | CN(C)C1CCCN(C(=O)NCc2ccccc2-n2cccn2)C1 (configuration not stated) | -4.14%
87 | Cc1cc(C)cc(OCCN(C)C(=O)NC(C)c2nncn2C)c1 (configuration not stated) | -19.1%
88 | CCOc1ncccc1CNC(=O)NCCNC(=O)c1ccco1 | 1.16%
89 | Cc1cccc(C(=O)NCCCN2CCc3ccccc3C2)c1C | -4.71%
90 | CCc1noc(CN(Cc2cccs2)CC2CCCO2)n1 (configuration not stated) | -8.66%
91 | CCc1nccn1C1CCCN(C(=O)c2ccoc2C)C1 (configuration not stated) | -28%
92 | COc1cc(CNCc2c(C)nn(C)c2N(C)C)ccc1OCCO | -7.59%

Row | Compound | cytotoxicity at 10 µM
93 | Cc1cnn(CC2CN(Cc3nc(-c4ccccn4)no3)CCO2)c1 (configuration not stated) | -22.6%
94 | Cc1nn(C)c(Cl)c1C1CCCN1CC(=O)Nc1cccnc1 (configuration not stated) | -17.2%
95 | CC(=O)N1CCCN(C(=O)NC(C)Cn2cccn2)CC1 (configuration not stated) | -13%
96 | CCc1nc(CN(C)C2CCN(Cc3nnc(C4CCC4)o3)C2)no1 (configuration not stated) | 0.239%
97 | O=S(=O)(CCNC1CCc2ncnn2C1)c1ccc(Cl)cc1 (configuration not stated) | -32.2%
98 | O=C(Cc1cn2ccccc2n1)N1CCCC(n2cccn2)C1 (configuration not stated) | -5.16%
99 | Cn1ccc(CN2CCN(CC3CC3)CC2)cc1=O | -16.6%
100 | Cc1nc(CN(C)C2CCN(Cc3c(C)noc3C)C2)no1 (configuration not stated) | 6.66%
101 | Cc1noc(C(C)N2CCN(Cc3cccc(C#N)c3)CC2)n1 (configuration not stated) | -5.72%
102 | CN(Cc1ccco1)C(=O)CN1CCCC(Cn2cncn2)C1 (configuration not stated) | -4%
103 | CCCc1n[nH]c(C2CN(C(=O)C3=COCCC3)CCO2)n1 (configuration not stated) | -5.04%
104 | CN(Cc1nc(N2CCCC2)ncc1-c1ccncc1)C(=O)C(C)(C)C | 6.58%
105 | Cc1ncc(CN2CCCC(O)(c3ccc(F)cc3)CC2)n1C (configuration not stated) | -4.04%
106 | Cn1nc(COCC2CC2)c2c1CN(CC1CC1)CC2 | 13.8%
107 | CCC(=O)N1CC[C@H]2[C@H](C[C@@H](Cn3cccn3)N2c2nccs2)C1 | 5.68%
108 | CC(C)CCN1C2(CCN(C(=O)CN(C)C)C2)c2ccccc2S1(=O)=O (configuration not stated) | -4.14%
109 | CN(C)C(=O)[C@@H]1C[C@@H]2CCN(C3CCOCC3)C[C@H]2O1 | 7.86%
110 | COCCN1C[C@@H]2CC[C@H]1CN(CC(=O)Nc1ccn(C)n1)C2 | -8.39%
111 | CSc1ccccc1C(=O)N1C[C@@H]2CC[C@H]1CN(C(=O)N(C)C)C2 | -3.99%
112 | O=C(CSc1ncccn1)N1C[C@@H]2CC[C@H]1CN(Cc1ccncc1)C2 | -13%
